Assay results from ChEMBL document CHEMBL1145832, “Histamine-releasing activity and binding to the FcepsilonRI alpha human mast cell receptor subunit of mast cell degranulating peptide analogues with alanine substitutions” (J Med Chem, 2003).
Where a SMILES comes first, the peptide text is derived from it.

Species: Rattus norvegicus
Assay: Concentration of peptide at 50% maximal histamine release at concentration 10e-5 M
Type: functional
Summary of the method: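 Rat peritoneal mast cells (Sprague–Dawley) lavaged into carbonate- and divalent-cation-free Tyrode's with 15 mM Hepes pH 7.2, 0.1% BSA, purified on Accudenz gradient; (1–2) × 10^3 cells/well with peptide, 37 °C 20 min. Residual cellular histamine freed by Triton X-100 then TFA, measured fluorometrically with phthalaldehyde/NaOH; n = 6; nonlinear regression.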

Compared with `CC[C@H](C)[C@H](N)C(=O)N[C@@H](CCCCN)C(=O)N[C@@H](CS)C(=O)N[C@@H](CC(N)=O)C(=O)N[C@@H](CS)C(=O)N[C@@H](C)C(=O)N[C@@H](CCCN=C(N)N)C(=O)N[C@@H](Cc1c[nH]cn1)C(=O)N[C@H](C(=O)N[C@H](C(=O)N[C@@H](CCCCN)C(=O)N1CCC[C@H]1C(=O)N[C@@H](Cc1c[nH]cn1)C(=O)N[C@H](C(=O)N[C@@H](CS)C(=O)N[C@@H](CCCN=C(N)N)C(=O)N[C@@H](CCCCN)C(=O)N[C@H](C(=O)N[C@@H](CS)C(=O)NCC(=O)N[C@@H](CCCCN)C(=O)N[C@@H](CC(N)=O)C(N)=O)[C@@H](C)CC)[C@@H](C)CC)[C@@H](C)CC)C(C)C` (H-IKCNCARHVIKPHICRKICGKN-NH2), `CC[C@H](C)[C@H](N)C(=O)N[C@@H](CCCCN)C(=O)N[C@@H](CS)C(=O)N[C@@H](CC(N)=O)C(=O)N[C@@H](CS)C(=O)N[C@@H](CCCCN)C(=O)N[C@@H](CCCN=C(N)N)C(=O)N[C@@H](Cc1c[nH]cn1)C(=O)N[C@H](C(=O)N[C@H](C(=O)N[C@@H](CCCCN)C(=O)N1CCC[C@H]1C(=O)N[C@@H](Cc1c[nH]cn1)C(=O)N[C@H](C(=O)N[C@@H](CS)C(=O)N[C@@H](CCCN=C(N)N)C(=O)N[C@@H](C)C(=O)N[C@H](C(=O)N[C@@H](CS)C(=O)NCC(=O)N[C@@H](CCCCN)C(=O)N[C@@H](CC(N)=O)C(N)=O)[C@@H](C)CC)[C@@H](C)CC)[C@@H](C)CC)C(C)C` (H-IKCNCKRHVIKPHICRAICGKN-NH2) is lower in ED50: 12.54 for the first, 0.77 for the second.

`CC[C@H](C)[C@H](N)C(=O)N[C@@H](CCCCN)C(=O)N[C@@H](CS)C(=O)N[C@@H](CC(N)=O)C(=O)N[C@@H](CS)C(=O)N[C@@H](CCCCN)C(=O)N[C@@H](CCCN=C(N)N)C(=O)N[C@@H](Cc1c[nH]cn1)C(=O)N[C@H](C(=O)N[C@H](C(=O)N[C@@H](C)C(=O)N1CCC[C@H]1C(=O)N[C@@H](Cc1c[nH]cn1)C(=O)N[C@H](C(=O)N[C@@H](CS)C(=O)N[C@@H](CCCN=C(N)N)C(=O)N[C@@H](CCCCN)C(=O)N[C@H](C(=O)N[C@@H](CS)C(=O)NCC(=O)N[C@@H](CCCCN)C(=O)N[C@@H](CC(N)=O)C(N)=O)[C@@H](C)CC)[C@@H](C)CC)[C@@H](C)CC)C(C)C` (H-IKCNCKRHVIAPHICRKICGKN-NH2) gave an ED50 of 1.07.

The compounds below were run against T1, High affinity immunoglobulin epsilon receptor subunit alpha (Homo sapiens, UniProt P12319) (assay: Binding affinity towards Fc-epsilon RI-alpha human mast cell receptor was determined).
T1 sequence (P12319 whole entry): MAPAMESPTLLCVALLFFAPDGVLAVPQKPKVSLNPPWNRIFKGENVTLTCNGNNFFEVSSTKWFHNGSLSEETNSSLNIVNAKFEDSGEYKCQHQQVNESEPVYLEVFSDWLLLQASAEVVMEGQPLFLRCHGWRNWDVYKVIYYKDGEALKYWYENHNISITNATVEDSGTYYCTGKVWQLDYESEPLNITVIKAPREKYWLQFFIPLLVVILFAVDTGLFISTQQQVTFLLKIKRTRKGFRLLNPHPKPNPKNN
Summary of the method: (§1)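 Competitive fluorescence polarization: FcεRIα subunit of human IgE receptor expressed in insect cells (7 nM) with fluorescein-labelled MCD peptide tracer (4 nM) in PBS pH 7.4, unlabelled peptide 7–500 μM, 25 °C 5 min. Ex 485/em 535 nm, mP; tracer-alone background subtracted; mean of many consecutive readings; IC50 by nonlinear regression.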

Going from `CC[C@H](C)[C@H](N)C(=O)N[C@@H](C)C(=O)N[C@@H](CS)C(=O)N[C@@H](CC(N)=O)C(=O)N[C@@H](CS)C(=O)N[C@@H](CCCCN)C(=O)N[C@@H](CCCN=C(N)N)C(=O)N[C@@H](Cc1c[nH]cn1)C(=O)N[C@H](C(=O)N[C@H](C(=O)N[C@@H](CCCCN)C(=O)N1CCC[C@H]1C(=O)N[C@@H](Cc1c[nH]cn1)C(=O)N[C@H](C(=O)N[C@@H](CS)C(=O)N[C@@H](CCCN=C(N)N)C(=O)N[C@@H](CCCCN)C(=O)N[C@H](C(=O)N[C@@H](CS)C(=O)NCC(=O)N[C@@H](CCCCN)C(=O)N[C@@H](CC(N)=O)C(N)=O)[C@@H](C)CC)[C@@H](C)CC)[C@@H](C)CC)C(C)C` (H-IACNCKRHVIKPHICRKICGKN-NH2) to `CC[C@H](C)[C@H](N)C(=O)N[C@@H](CCCCN)C(=O)N[C@@H](CS)C(=O)N[C@@H](CC(N)=O)C(=O)N[C@@H](CS)C(=O)N[C@@H](CCCCN)C(=O)N[C@@H](CCCN=C(N)N)C(=O)N[C@@H](Cc1c[nH]cn1)C(=O)N[C@H](C(=O)N[C@H](C(=O)N[C@@H](CCCCN)C(=O)N1CCC[C@H]1C(=O)N[C@@H](Cc1c[nH]cn1)C(=O)N[C@H](C(=O)N[C@@H](CS)C(=O)N[C@@H](CCCN=C(N)N)C(=O)N[C@@H](CCCCN)C(=O)N[C@H](C(=O)N[C@@H](CS)C(=O)NCC(=O)N[C@@H](C)C(=O)N[C@@H](CC(N)=O)C(N)=O)[C@@H](C)CC)[C@@H](C)CC)[C@@H](C)CC)C(C)C` (H-IKCNCKRHVIKPHICRKICGAN-NH2), the IC50 rises from 82 µM to 153 µM (1.9-fold).

First: CC[C@H](C)[C@H](N)C(=O)N[C@@H](CCCCN)C(=O)N[C@@H](CS)C(=O)N[C@@H](CC(N)=O)C(=O)N[C@@H](CS)C(=O)N[C@@H](C)C(=O)N[C@@H](CCCNC(=N)N)C(=O)N[C@@H](Cc1cnc[nH]1)C(=O)N[C@H](C(=O)N[C@H](C(=O)N[C@@H](CCCCN)C(=O)N1CCC[C@H]1C(=O)N[C@@H](Cc1cnc[nH]1)C(=O)N[C@H](C(=O)N[C@@H](CS)C(=O)N[C@@H](CCCNC(=N)N)C(=O)N[C@@H](CCCCN)C(=O)N[C@H](C(=O)N[C@@H](CS)C(=O)NCC(=O)N[C@@H](CCCCN)C(=O)N[C@@H](CC(N)=O)C(N)=O)[C@@H](C)CC)[C@@H](C)CC)[C@@H](C)CC)C(C)C (H-IKCNCARHVIKPHICRKICGKN-NH2)
Second: CC[C@H](C)[C@H](N)C(=O)N[C@@H](CCCCN)C(=O)N[C@@H](CS)C(=O)N[C@@H](CC(N)=O)C(=O)N[C@@H](CS)C(=O)N[C@@H](CCCCN)C(=O)N[C@@H](CCCNC(=N)N)C(=O)N[C@@H](Cc1cnc[nH]1)C(=O)N[C@H](C(=O)N[C@H](C(=O)N[C@@H](CCCCN)C(=O)N1CCC[C@H]1C(=O)N[C@@H](Cc1cnc[nH]1)C(=O)N[C@H](C(=O)N[C@@H](CS)C(=O)N[C@@H](CCCNC(=N)N)C(=O)N[C@@H](C)C(=O)N[C@H](C(=O)N[C@@H](CS)C(=O)NCC(=O)N[C@@H](CCCCN)C(=O)N[C@@H](CC(N)=O)C(N)=O)[C@@H](C)CC)[C@@H](C)CC)[C@@H](C)CC)C(C)C (H-IKCNCKRHVIKPHICRAICGKN-NH2)
The IC50 of the first is 2.2-fold lower: 71 µM for the first, 153 µM for the second.

For `CC[C@H](C)[C@H](N)C(=O)N[C@@H](CCCCN)C(=O)N[C@@H](CS)C(=O)N[C@@H](CC(N)=O)C(=O)N[C@@H](CS)C(=O)N[C@@H](CCCCN)C(=O)N[C@@H](CCCNC(=N)N)C(=O)N[C@@H](Cc1cnc[nH]1)C(=O)N[C@H](C(=O)N[C@H](C(=O)N[C@@H](C)C(=O)N1CCC[C@H]1C(=O)N[C@@H](Cc1cnc[nH]1)C(=O)N[C@H](C(=O)N[C@@H](CS)C(=O)N[C@@H](CCCNC(=N)N)C(=O)N[C@@H](CCCCN)C(=O)N[C@H](C(=O)N[C@@H](CS)C(=O)NCC(=O)N[C@@H](CCCCN)C(=O)N[C@@H](CC(N)=O)C(N)=O)[C@@H](C)CC)[C@@H](C)CC)[C@@H](C)CC)C(C)C` (H-IKCNCKRHVIAPHICRKICGKN-NH2), the IC50 was 153 µM.

These compounds were tested against T1, High affinity immunoglobulin epsilon receptor subunit alpha (assay: Binding affinity towards Fc-epsilon RI-alpha mast cell receptor human mast cell receptor was determined).
Summary of the method: as §1

Work on `CC[C@H](C)[C@H](N)C(=O)N[C@@H](CCCCN)C(=O)N[C@@H](CS)C(=O)N[C@@H](CC(N)=O)C(=O)N[C@@H](CS)C(=O)N[C@@H](CCCCN)C(=O)N[C@@H](CCCN=C(N)N)C(=O)N[C@@H](Cc1c[nH]cn1)C(=O)N[C@H](C(=O)N[C@H](C(=O)N[C@@H](CCCCN)C(=O)N1CCC[C@H]1C(=O)N[C@@H](Cc1c[nH]cn1)C(=O)N[C@H](C(=O)N[C@@H](CS)C(=O)N[C@@H](CCCN=C(N)N)C(=O)N[C@@H](CCCCN)C(=O)N[C@H](C(=O)N[C@@H](CS)C(=O)NCC(=O)N[C@@H](CCCCN)C(=O)N[C@@H](CC(N)=O)C(N)=O)[C@@H](C)CC)[C@@H](C)CC)[C@@H](C)CC)C(C)C` (H-IKCNCKRHVIKPHICRKICGKN-NH2) yielded an IC50 of 114 µM.
